This is one part of a sample in which hits are shown more often than they occur.
T cruzi growth-1 = inhibitors of T. cruzi proliferation | T. cruzi beta-gal in NIH3T3, GalScreen luminescence, 90 h | inhibition, % at 8.34 µM | 5.9% of 77,000 active | AID 624255;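 active = mean inhibition above about 93%, with at least 55% of replicates each passing it, limit read from the data, passing the limit was not always enough; inconclusive = only one of those two conditions holds; inactive = neither condition holds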
GASC1 inh = inhibitors of human demethylase GASC-1 KDM4C | inhibition, % at 12.5 µM | GST-KDM4C 2-372, H3K9me3 peptide, LANCE TR-FRET | Q9H3R0 | 0.15% of 96,000 active;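 active = mean replicate inhibition above about 25%, with at least 55% of replicates also reaching it, limit read from the data, passing the limit was not always enough; inconclusive = only one of those two conditions met; inactive = neither condition met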
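Material: N-terminal GST-fused human GASC-1 (KDM4C) fragment, residues 2-372. Input: 10 nM enzyme. Incubation: enzyme reaction 30 min, then detection 60 min, both room temperature. Doses: one test concentration per compound. Read-out basis: inhibition from TR-FRET ratio decrease. Detection: LANCE TR-FRET, excitation 340 nm, emissions 618 and 671 nm.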
IDH1 mut inh = blocks human IDH1 R132H reductase activity; diaphorase/resazurin fluorescence, 60 min; inhibition, % at 10 µM; 0.18% of 70,000 active; in the data active = inhibition above about 34%; inconclusive = no clear call, values can overlap the other calls; inactive = below about 11%
Target sequence (O75874 whole entry R132H): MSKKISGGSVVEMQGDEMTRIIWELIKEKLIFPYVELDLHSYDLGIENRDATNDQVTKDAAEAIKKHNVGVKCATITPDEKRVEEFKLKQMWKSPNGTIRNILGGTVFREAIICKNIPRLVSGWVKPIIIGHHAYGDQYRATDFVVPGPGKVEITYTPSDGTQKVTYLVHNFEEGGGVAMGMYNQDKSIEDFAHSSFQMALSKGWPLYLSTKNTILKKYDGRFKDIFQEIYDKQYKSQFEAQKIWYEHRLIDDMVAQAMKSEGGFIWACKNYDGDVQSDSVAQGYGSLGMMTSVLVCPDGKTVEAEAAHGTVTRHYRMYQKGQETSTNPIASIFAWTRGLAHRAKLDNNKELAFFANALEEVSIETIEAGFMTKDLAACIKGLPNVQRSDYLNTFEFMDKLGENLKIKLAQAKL
T cruzi growth-2 = inhibitors of T. cruzi proliferation; T. cruzi beta-gal in NIH3T3, GalScreen luminescence, 90 h; AID 651739; shares compounds with T cruzi growth-1; inhibition, % at 8.35 µM; 72% of 5,600 active;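 active = mean replicate inhibition above about 95% and at least 55% of replicates individually reaching it, limit read from the data; inconclusive = only one of the two criteria is met; inactive = neither criterion is met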
T cruzi growth-3 = blocks T. cruzi growth in NIH3T3 host cells | shares compounds with T cruzi growth-1 | T. cruzi beta-gal in NIH3T3, GalScreen luminescence, 90 h | inhibition, % at 2.09 µM | 21% of 5,600 active;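 active = mean inhibition above about 95%, with at least 55% of replicates also reaching it, limit read from the data; inconclusive = meets just one of the two conditions; inactive = meets neither condition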
3T3 cytotox = NIH/3T3 (mouse) viability loss; NIH/3T3 viability, CellTiter-Glo ATP luminescence, 90 h; shares compounds with T cruzi growth-1; 14% of 5,600 active; AID 651742; cytotoxicity (signal decrease), % at 8.35 µM;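 active = mean signal decrease across replicates above about 35% based on untreated-well scatter, with enough replicates individually passing, limit read from the data; inconclusive = no rule stated though some were filed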
3T3 cytotox 2 = cytotoxicity in mouse NIH/3T3 fibroblasts; shares compounds with T cruzi growth-1; NIH/3T3 viability, CellTiter-Glo ATP luminescence, 90 h; inhibition, % at 24.9 µM; 56% of 5,600 active; AID 651744;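 active = mean loss of cell viability signal at or above a set limit, and enough replicates individually reaching it; inconclusive = meets only the mean limit or only the replicate share; inactive = meets neither condition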
A number is an active result; n = inactive; u = inconclusive; x = no result given.

SMILES | T cruzi growth-1 | GASC1 inh | IDH1 mut inh | T cruzi growth-2 | T cruzi growth-3 | 3T3 cytotox | 3T3 cytotox 2
CN1CCN(NC(=O)CN2C(=O)S/C(=C/c3ccc(Cl)cc3)C2=O)CC1 | x | x | n | x | x | x | x
Cc1cccc(S(=O)(=O)N2CCCCN3[C@H](CO)[C@@H](c4ccc(C#C[C@H](C)O)cc4)[C@@H]3C2)c1 | n | n | x | x | x | x | x
Cc1ccc(S(=O)(=O)N(C)C[C@H]2Oc3cc(C#Cc4ccccc4)ccc3S(=O)(=O)N([C@@H](C)CO)C[C@@H]2C)cc1 | x | n | n | x | x | x | x
C[C@@H]1CN([C@H](C)CO)S(=O)(=O)c2ccc(C#Cc3cccc(F)c3)cc2O[C@H]1CN(C)C(=O)NC1CCCCC1 | x | n | n | x | x | x | x
O=C(CN1CCOCC1)N[C@@H]1CC[C@H](CCNC(=O)C2CCC2)O[C@@H]1CO | n | n | n | x | x | x | x
O=C(Cn1c(=O)oc2ccccc21)Nc1cccc([N+](=O)[O-])c1 | x | x | n | x | x | x | x
O=C(C[C@@H]1CC[C@H]2[C@@H](COC[C@@H](O)CN2CCC(F)(F)F)O1)N1CCC(Cc2ccccc2)CC1 | n | n | x | x | x | x | x
NC(=O)NCC#Cc1ccc2c(c1)[C@]1(C(=O)N2)[C@H](c2ccc(OCCO)cc2)N2[C@H](c3ccccc3)[C@H](c3ccccc3)OC(=O)[C@H]2[C@@H]1C(=O)N1CCCCCCC1 | x | x | n | x | x | x | x
CCC(Sc1nnc(N)s1)C(=O)Nc1c(C)cccc1C (stereo not given) | x | x | n | x | x | x | x
CS(=O)(=O)N(CC(=O)Nc1c(F)cccc1F)c1cccc(Br)c1 | x | x | n | x | x | x | x
C[C@@H]1CCCCO[C@@H](CN(C)Cc2ccccc2)[C@@H](C)CN([C@@H](C)CO)C(=O)c2cc(NS(=O)(=O)c3ccc(Cl)cc3)ccc2O1 | u | n | x | 95 | 108 | n | 104
OC[C@@H]1[C@H](c2ccc(-c3ccccc3F)cc2)[C@H]2CN(Cc3ccncc3)CCCCN12 | 107 | n | x | n | n | 46 | 103
C[C@@H]1CN([C@@H](C)CO)C(=O)c2cccc(NC(=O)NC3CCCCC3)c2O[C@@H]1CN(C)Cc1ccc(Cl)c(Cl)c1 | n | n | n | x | x | x | x
C[C@H]1CN([C@@H](C)CO)S(=O)(=O)c2ccc(C3=CCCC3)cc2O[C@@H]1CN(C)C(=O)c1cnccn1 | x | n | n | x | x | x | x
C[C@H]1CN([C@@H](C)CO)S(=O)(=O)c2ccc(C#CCN(C)C)cc2O[C@@H]1CN(C)Cc1ccccn1 | 100.8 | n | n | 97.2 | 99.0 | n | n
CC(=O)N1CCCCN2[C@@H](CO)[C@H](c3ccc(-c4ccc(C)cc4)cc3)[C@@H]2C1 | 120 | n | x | n | n | u | 76
C[C@@H]1CCCCO[C@@H](CN(C)Cc2ccc3c(c2)OCO3)[C@@H](C)CN([C@@H](C)CO)C(=O)c2cc(NC(=O)Nc3ccc(C(F)(F)F)cc3)ccc2O1 | u | n | x | 98 | 114 | u | 57
Cc1ccc(S(=O)(=O)N(C)C[C@H]2Oc3cc(C#CC4CCCC4)ccc3S(=O)(=O)N([C@@H](C)CO)C[C@H]2C)cc1 | 123.2 | n | n | n | 111.5 | n | 46.3
Cc1cc(N(CC(=O)NC2CCCCCC2)S(C)(=O)=O)ccc1Br | x | x | n | x | x | x | x
CC(C)NC(=O)Nc1ccc2c(c1)C(=O)N([C@@H](C)CO)C[C@@H](C)[C@@H](CN(C)Cc1ccccc1)OCCCC[C@H](C)O2 | 102.9 | n | n | n | n | n | n
C[C@H]1CN([C@@H](C)CO)S(=O)(=O)c2ccc(C#CC3CC3)cc2O[C@@H]1CN(C)C(=O)C1CCCCC1 | 110.5 | n | x | 106.1 | n | n | 44.6
C[C@@H]1CCCCO[C@@H](CN(C)Cc2ccc(C(=O)O)cc2)[C@H](C)CN([C@H](C)CO)C(=O)c2cc(NC(=O)Nc3cccc4ccccc34)ccc2O1 | n | n | n | x | x | x | x
CCn1c(SCC(=O)Nc2ccccc2)nc2ccc(I)cc2c1=O | x | x | n | x | x | x | x
C[C@H]1CCCCO[C@@H](CN(C)C(=O)Nc2ccc3c(c2)OCO3)[C@@H](C)CN([C@@H](C)CO)C(=O)c2cc(NC(=O)Nc3ccc(F)cc3)ccc2O1 | 103.0 | n | x | 106.4 | n | n | n
C[C@H]1CCCCO[C@H](CN(C)C(=O)Nc2ccc3c(c2)OCO3)[C@@H](C)CN([C@@H](C)CO)C(=O)c2cc(NC(=O)Cc3ccccc3)ccc2O1 | u | n | x | n | n | n | n
SMILES | T cruzi growth-1 | GASC1 inh | IDH1 mut inh | T cruzi growth-2 | T cruzi growth-3 | 3T3 cytotox | 3T3 cytotox 2
CCCCCCC/C=N/NC(=O)c1ccccc1O | x | x | n | x | x | x | x
CCCC#Cc1ccc([C@@H]2[C@@H](CO)N3CCCCN(S(=O)(=O)c4ccccc4F)C[C@@H]23)cc1 | n | n | x | x | x | x | x
O=c1c2c3c(sc2ncn1/N=C/c1cc(Br)ccc1O)CCCC3 | x | x | n | x | x | x | x
C[C@@H]1CN([C@@H](C)CO)C(=O)c2cc(C#CCc3ccccc3)cnc2O[C@@H]1CN(C)Cc1cccnc1 | 101 | n | n | n | n | n | n
CCc1nc(SCC(=O)Nc2ccc(OC)cc2)c2c3c(sc2n1)COC(C)(C)C3 | x | x | n | x | x | x | x
CC(C)C#Cc1ccc([C@@H]2[C@@H](CO)N3CCCCN(CC4CC4)C[C@H]23)cc1 | 108.5 | n | x | 107.7 | n | 35.6 | 89.5
C[C@@H]1CN([C@@H](C)CO)S(=O)(=O)c2ccc(-c3cccnc3)cc2O[C@@H]1CN(C)Cc1cccnc1 | n | n | x | x | x | x | x
CC(C)NC(=O)N1[C@@H](C#N)[C@H](c2ccc(C#CC3CCCC3)cc2)[C@@H]1CO | 99.6 | n | x | 105.5 | n | n | 51.8
CC(C)CC#Cc1ccc2c(c1)O[C@@H](CN(C)C(=O)c1cccc(F)c1)[C@@H](C)CN([C@@H](C)CO)S2(=O)=O | 102 | n | n | 105 | 105 | n | 104
CCNS(=O)(=O)c1ccc(NC(=O)c2cc(-c3ccccn3)nc3c(C)c(C)ccc23)cc1 | x | x | n | x | x | x | x
CCS(=O)(=O)N1CCCCN2[C@@H](CO)[C@@H](c3ccc(-c4ccc(C#N)cc4)cc3)[C@@H]2C1 | 99 | n | x | n | n | n | 39
COc1ccc(S(=O)(=O)Nc2ccc3c(c2)[C@H]2C[C@@H](CC(=O)NCC4CC4)O[C@@H](CO)[C@H]2O3)cc1 | n | n | n | x | x | x | x
COc1ccc([N+](=O)[O-])cc1N(CC(=O)Nc1cc(Cl)ccc1Cl)S(C)(=O)=O | x | x | n | x | x | x | x
COc1cccc(C(=O)Nc2sc3c(c2C(=O)NCc2cccnc2)CCCC3)c1 | x | x | n | x | x | x | x
C[C@H](CO)N1C[C@H](C)[C@H](CN(C)C)Oc2cc(-c3ccc(F)cc3)ccc2S1(=O)=O | n | n | n | x | x | x | x
Cn1c(SCC(=O)Nc2ccccc2C(F)(F)F)nnc1-c1ccco1 | x | x | n | x | x | x | x
CCS(=O)(=O)N1CCCCN2[C@H](C1)[C@@H](c1ccc(C#Cc3ccccc3OC)cc1)[C@@H]2CO | n | n | x | x | x | x | x
O=C(Nc1ccccc1F)N1CCCCN2[C@@H](CO)[C@H](c3ccc(C4=CCCC4)cc3)[C@@H]2C1 | n | n | x | x | x | x | x
O=C(C[C@H]1CC[C@@H]2[C@H](COC[C@@H](O)CN2C(=O)Nc2ccc(Cl)cc2)O1)NCCc1ccncc1 | 106 | n | x | 96 | n | n | n

Screening data as filed in PubChem.
